Experimental data as given in ChEMBL document CHEMBL4387700, “A novel, potent, and orally bioavailable thiazole HCV NS5A inhibitor for the treatment of hepatitis C virus” (Eur J Med Chem, 2019).

Key:
[1] = Toxicity in Beagle dog assessed as death at 0.5 mg/kg, po; assay type: organism-based, Canis lupus familiaris; conditions: in vivo
Outline: (§1)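 Male Beagle dogs, 9–10 months old, n = 3, were given a single intravenous (0.1 mg/kg) or oral (0.5 mg/kg) dose. The intravenous solution was in DMA/propylene glycol (20/80, v/v). Dose volume was set by pre-dose body weight. Blood was sampled up to 24 h. Deaths, body weight and clinical observations were recorded during the pharmacokinetic study.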

[2] = Toxicity in Beagle dog assessed as effect on body weight at 0.1 mg/kg, iv; assay type: organism-based, Canis lupus familiaris; conditions: in vivo; outline: as §1
[3] = Toxicity in Beagle dog assessed as death at 0.1 mg/kg, iv; assay type: organism-based, Canis lupus familiaris; conditions: in vivo; outline: as §1
[4] = AUC in Sprague-Dawley rat at 5 mg/kg, po by HPLC-MS/MS analysis; assay type: ADME, organism-based; conditions: in vivo
Outline: (§2)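 Male Sprague-Dawley rats, 330–380 g, 9–10 weeks old, n = 3, jugular-cannulated 1 day ahead and fasted. Dosed iv 1.0 mg/kg or orally 5.0 mg/kg. Cannula blood was drawn at 0, 2, 5 (iv only), 15, 30 min and 1, 2, 4, 6, 8, 24 h. Plasma was assayed by HPLC-MS/MS, with non-compartmental analysis. The iv vehicle was DMA/propylene glycol (20/80, v/v).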

[5] = Toxicity in Beagle dog assessed as effect on body weight at 0.5 mg/kg, po; assay type: organism-based, Canis lupus familiaris; conditions: in vivo; outline: as §1
[6] = Cmax in Sprague-Dawley rat at 5 mg/kg, po by HPLC-MS/MS analysis; assay type: ADME, organism-based; parameters: dose 5 mg/kg, route oral; conditions: in vivo; outline: as §2
[7] = Toxicity in Sprague-Dawley rat assessed as effect on clinical observations at 1 mg/kg, iv; assay type: organism-based; conditions: in vivo
Outline: (§3)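 Male Sprague-Dawley rats, 330–380 g, 9–10 weeks old, n = 3, were quarantined 1 week and jugular-cannulated 1 day before dosing. They were fasted, then given a single intravenous (1.0 mg/kg; DMA/propylene glycol 20/80, v/v) or oral (5.0 mg/kg) dose. Deaths, body weight and clinical observations were monitored with blood sampling through 24 h.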

[8] = Toxicity in Sprague-Dawley rat assessed as death at 1 mg/kg, iv; assay type: organism-based; conditions: in vivo; outline: as §3
[9] = Toxicity in Beagle dog assessed as effect on clinical observations at 0.1 mg/kg, iv; assay type: organism-based, Canis lupus familiaris; conditions: in vivo; outline: as §1
[10] = Volume of distribution at steady state in Beagle dog at 0.1 mg/kg, iv by HPLC-MS/MS analysis; assay type: ADME, organism-based, Canis lupus familiaris; conditions: in vivo, read-out: Vdss
Outline: (§4)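 Male Beagle dogs, 9–10 months old, n = 3, dosed iv 0.1 mg/kg or orally 0.5 mg/kg. Blood was drawn at 0, 2, 5 (iv only), 15, 30 min and 1, 2, 4, 6, 8, 24 h and kept on ice. Plasma was assayed by HPLC-MS/MS, with non-compartmental analysis. The iv formulation was a solution in DMA/propylene glycol (20/80, v/v).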

[11] = Half life in Sprague-Dawley rat at 1 mg/kg, iv by HPLC-MS/MS analysis; assay type: ADME, organism-based; conditions: in vivo; outline: as §2
[12] = Cytotoxicity against human HuH7 cells assessed as reduction in cell viability by MTS assay; assay type: cell-based, Huh-7
Outline: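 Viability of Huh-7 cells was read by MTS assay.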

[13] = Tmax in Beagle dog at 0.5 mg/kg, po by HPLC-MS/MS analysis; assay type: ADME, organism-based, Canis lupus familiaris; conditions: in vivo; outline: as §4
[14] = Oral bioavailability in Sprague-Dawley rat at 5 mg/kg by HPLC-MS/MS analysis; assay type: ADME, organism-based; conditions: in vivo; outline: as §2
[15] = Half life in Beagle dog at 0.1 mg/kg, iv by HPLC-MS/MS analysis; assay type: ADME, organism-based, Canis lupus familiaris; conditions: in vivo; outline: as §4
[16] = Volume of distribution at steady state in Sprague-Dawley rat at 1 mg/kg, iv by HPLC-MS/MS analysis; assay type: ADME, organism-based; conditions: in vivo, read-out: Vdss; outline: as §2
[17] = Half life in Sprague-Dawley rat at 5 mg/kg, po by HPLC-MS/MS analysis; assay type: ADME, organism-based; conditions: in vivo; outline: as §2
[18] = Toxicity in Sprague-Dawley rat assessed as effect on body weight at 5 mg/kg, po; assay type: organism-based; conditions: in vivo; outline: as §3
[19] = Plasma clearance in Beagle dog at 0.1 mg/kg, iv by HPLC-MS/MS analysis; assay type: ADME, organism-based, Canis lupus familiaris; outline: as §4
[20] = Oral bioavailability in Beagle dog at 0.5 mg/kg by HPLC-MS/MS analysis; assay type: ADME, organism-based, Canis lupus familiaris; conditions: in vivo; outline: as §4
[21] = Tmax in Sprague-Dawley rat at 5 mg/kg, po by HPLC-MS/MS analysis; assay type: ADME, organism-based; conditions: in vivo; outline: as §2
[22] = Cmax in Beagle dog at 0.5 mg/kg, po by HPLC-MS/MS analysis; assay type: ADME, organism-based, Canis lupus familiaris; parameters: dose 0.5 mg/kg, route oral; conditions: in vivo; outline: as §4
[23] = Half life in Beagle dog at 0.5 mg/kg, po by HPLC-MS/MS analysis; assay type: ADME, organism-based, Canis lupus familiaris; conditions: in vivo; outline: as §4
[24] = AUC in Sprague-Dawley rat at 1 mg/kg, iv by HPLC-MS/MS analysis; assay type: ADME, organism-based; conditions: in vivo; outline: as §2
[25] = target: T1, Nonstructural protein 5A (Hepatitis C virus) (UniProt Q5L478); test: Potency index, ratio of daclatasvir EC50 to test compound EC50 for inhibition of NS5A in HCV genotype 1b infected in human HuH7 replicon cells; assay type: cell-based; conditions: Hepatitis C virus subtype 1b
T1 sequence (whole entry): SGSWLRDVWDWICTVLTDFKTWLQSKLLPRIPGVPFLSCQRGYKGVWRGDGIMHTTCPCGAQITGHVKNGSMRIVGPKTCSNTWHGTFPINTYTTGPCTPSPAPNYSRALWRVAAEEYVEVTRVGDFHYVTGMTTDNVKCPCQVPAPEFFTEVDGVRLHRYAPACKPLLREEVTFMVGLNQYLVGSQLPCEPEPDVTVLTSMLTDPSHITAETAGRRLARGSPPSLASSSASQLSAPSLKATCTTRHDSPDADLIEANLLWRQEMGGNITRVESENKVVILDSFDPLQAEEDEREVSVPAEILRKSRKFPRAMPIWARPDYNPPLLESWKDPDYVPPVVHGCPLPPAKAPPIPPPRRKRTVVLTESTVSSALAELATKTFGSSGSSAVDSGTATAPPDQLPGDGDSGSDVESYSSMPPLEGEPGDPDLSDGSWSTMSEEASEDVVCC

[26] = AUC in Beagle dog at 0.1 mg/kg, iv by HPLC-MS/MS analysis; assay type: ADME, organism-based, Canis lupus familiaris; conditions: in vivo; outline: as §4
[27] = Toxicity in Beagle dog assessed as effect on clinical observations at 0.5 mg/kg, po; assay type: organism-based, Canis lupus familiaris; conditions: in vivo; outline: as §1
[28] = Toxicity in Sprague-Dawley rat assessed as death at 5 mg/kg, po; assay type: organism-based; conditions: in vivo; outline: as §3
[29] = Toxicity in Sprague-Dawley rat assessed as effect on clinical observations at 5 mg/kg, po; assay type: organism-based; conditions: in vivo; outline: as §3
[30] = Plasma clearance in Sprague-Dawley rat at 1 mg/kg, iv by HPLC-MS/MS analysis; assay type: ADME, organism-based; outline: as §2
[31] = Toxicity in Sprague-Dawley rat assessed as effect on body weight at 1 mg/kg, iv; assay type: organism-based; conditions: in vivo; outline: as §3
[32] = AUC in Beagle dog at 0.5 mg/kg, po by HPLC-MS/MS analysis; assay type: ADME, organism-based, Canis lupus familiaris; conditions: in vivo; outline: as §4

O=C(N[C@@H](C(=O)N1CCC[C@H]1c1ncc(-c2ccc(-c3ccc(-c4cnc([C@@H]5CCCN5C(=O)[C@H](NC(=O)C5CC5)c5ccccc5)s4)cc3)cc2)s1)c1ccccc1)C1CC1
Activity [1]: Non-Toxic
Activity [2]: Non-Toxic
Activity [3]: Non-Toxic
AUC [4]: 14500 ng·h/mL
Activity [5]: Non-Toxic
Cmax [6]: 305 ng/mL
Activity [7]: Non-Toxic
Activity [8]: Non-Toxic
Activity [9]: Non-Toxic
Vd [10]: 1.6 L/kg
half-life [11]: 18.3 h
CC50 [12]: > 50 µM
Tmax [13]: 2.5 h
bioavailability [14]: 22%
half-life [15]: 19.2 h
Vd [16]: 1.3 L/kg
half-life [17]: 20.4 h
Activity [18]: Non-Toxic
clearance [19]: 1.3 mL/min/kg
bioavailability [20]: 23.3%
Tmax [21]: 3.3 h
Cmax [22]: 94.9 ng/mL
half-life [23]: 21.4 h
AUC [24]: 16300 ng·h/mL
Ratio EC50 [25]: 3
AUC [26]: 1390 ng·h/mL
Activity [27]: Non-Toxic
Activity [28]: Non-Toxic
Activity [29]: Non-Toxic
clearance [30]: 1.1 mL/min/kg
Activity [31]: Non-Toxic
AUC [32]: 1620 ng·h/mL
